Measured values as given in ChEMBL document CHEMBL1136477, “beta-alanine dipeptides as MC4R agonists” (Bioorg Med Chem Lett, 2003).

Assays:
[1] = target: T1, Melanocortin receptor 4 (Homo sapiens, UniProt P32245); assay: Stimulation of adenylate cyclase in HEK293 cells expressing the human MC4R receptor was determined by measuring cAMP accumulation using the RPA559 SPA assay; format: functional, cell-based
How it was run: (§1)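 HEK293 cells stably expressing human MC4R (MEM, G418, 10% heat-inactivated FBS) seeded 5×10^4 cells/well overnight. Then 10 min at 37 °C with 0.1 mM IBMX and increasing compound (1% DMSO final). After lysis, cAMP read by SPA kit. EC50 by non-linear regression. Intrinsic activity is % of NDP-a-MSH maximum. Run twice or three times in duplicate.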

[2] = Intrinsic activity was expressed as percent of maximal activity achieved by NDP-alpha-MSH.; format: functional; how it was run: as §1
[3] = target: T1, Melanocortin receptor 4; assay: Binding activity was measured using membranes of Hi5 cells expressing the human MC4R receptors; format: cell membranes, BTI-TN-5B1-4

T1 sequence (P32245 whole entry): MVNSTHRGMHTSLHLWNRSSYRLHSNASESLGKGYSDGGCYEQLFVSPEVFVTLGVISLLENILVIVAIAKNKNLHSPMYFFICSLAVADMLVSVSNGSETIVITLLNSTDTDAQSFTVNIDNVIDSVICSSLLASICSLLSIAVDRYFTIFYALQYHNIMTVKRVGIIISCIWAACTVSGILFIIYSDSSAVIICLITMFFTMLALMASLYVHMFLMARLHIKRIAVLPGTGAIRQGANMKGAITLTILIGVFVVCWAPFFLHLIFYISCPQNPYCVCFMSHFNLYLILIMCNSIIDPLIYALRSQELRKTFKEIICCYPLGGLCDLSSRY

SMILES | EC50 [1] | IC50 [3] | Max stimulation [2]
O=C(CCN(Cc1ccccc1)Cc1ccccc1)N[C@H](Cc1ccc(Cl)cc1)C(=O)N1CCC(Cn2cncn2)(C2CCCCC2)CC1 |  | 110 nM | 
COCC(=O)NCCC(=O)N[C@H](Cc1ccc(Cl)cc1)C(=O)N1CCC(Cn2cncn2)(C2CCCCC2)CC1 |  | 21 nM | 
O=C(CCNC(=O)C(F)(F)F)N[C@H](Cc1ccc(Cl)cc1)C(=O)N1CCC(Cn2cncn2)(C2CCCCC2)CC1 |  | 180 nM | 
O=C(N[C@H](Cc1ccc(Cl)cc1)C(=O)N1CCC(Cn2cncn2)(C2CCCCC2)CC1)[C@H]1Cc2ccccc2CN1 |  |  | 99%
O=C(CCNC(=O)[C@H]1CCCNC1)N[C@H](Cc1ccc(Cl)cc1)C(=O)N1CCC(Cn2cncn2)(C2CCCCC2)CC1 |  | 22 nM | 
CC(C)(CN)C(=O)N[C@H](Cc1ccc(Cl)cc1)C(=O)N1CCC(Cn2cncn2)(C2CCCCC2)CC1 |  | 30 nM | 
O=C(C[C@@H]1CCCN1)N[C@H](Cc1ccc(Cl)cc1)C(=O)N1CCC(Cn2cncn2)(C2CCCCC2)CC1 |  | 22 nM | 
O=C(CCNC(=O)c1ccccc1)N[C@H](Cc1ccc(Cl)cc1)C(=O)N1CCC(Cn2cncn2)(C2CCCCC2)CC1 |  | 90 nM | 
O=C(CCNC(=O)[C@@H]1CCCNC1)N[C@H](Cc1ccc(Cl)cc1)C(=O)N1CCC(Cn2cncn2)(C2CCCCC2)CC1 |  | 25 nM | 

The next lines start with results.

EC50 [1] | IC50 [3] | SMILES | Max stimulation [2]
70 nM | 10 nM | CNCCC(=O)N[C@H](Cc1ccc(Cl)cc1)C(=O)N1CCC(Cn2cncn2)(C2CCCCC2)CC1 | 98%
 | 14 nM | O=C(CCNCc1ccccc1)N[C@H](Cc1ccc(Cl)cc1)C(=O)N1CCC(Cn2cncn2)(C2CCCCC2)CC1 | 
170 nM | 16 nM | NCCC(=O)N[C@H](Cc1ccc(Cl)cc1)C(=O)N1CCC(Cn2cncn2)(C2CCCCC2)CC1 | 92%
 | 16 nM | O=C(N[C@H](Cc1ccc(Cl)cc1)C(=O)N1CCC(Cn2cncn2)(C2CCCCC2)CC1)C1CNC1 | 
 | 9 nM | O=C(N[C@H](Cc1ccc(Cl)cc1)C(=O)N1CCC(Cn2cncn2)(C2CCCCC2)CC1)[C@H]1CCCNC1 | 
 | 11 nM | CN(C)CCC(=O)NCCC(=O)N[C@H](Cc1ccc(Cl)cc1)C(=O)N1CCC(Cn2cncn2)(C2CCCCC2)CC1 | 
40 nM | 10 nM | CN(C)CCC(=O)N[C@H](Cc1ccc(Cl)cc1)C(=O)N1CCC(Cn2cncn2)(C2CCCCC2)CC1 | 98%
 | 12 nM | O=C(N[C@H](Cc1ccc(Cl)cc1)C(=O)N1CCC(Cn2cncn2)(C2CCCCC2)CC1)[C@@H]1CCCNC1 | 
 | 12 nM | O=C(CCN1CCCCC1)NCCC(=O)N[C@H](Cc1ccc(Cl)cc1)C(=O)N1CCC(Cn2cncn2)(C2CCCCC2)CC1 | 
 | 12 nM | CC(=O)NCCC(=O)N[C@H](Cc1ccc(Cl)cc1)C(=O)N1CCC(Cn2cncn2)(C2CCCCC2)CC1 | 
 | 18 nM | CC(C)(N)CC(=O)N[C@H](Cc1ccc(Cl)cc1)C(=O)N1CCC(Cn2cncn2)(C2CCCCC2)CC1 | 
